The data set relates to MS2 coat protein. Description: apparent Kd, MS2 coat protein; higher = weaker binding; RNA-MaP array; FMN 200 µM where present. The gist of the method:
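Green signal from SNAP-549-labelled MS2 coat protein was normalised to red-channel RNA signal and to the median Fmax of control clusters. The protein was titrated from 0.7 or 1.5 nM, doubling to 3 µM, without and then with constant ligand, over designs transcribed by stalled E. coli RNA polymerase on Illumina sequencing-chip clusters, in 100 mM Tris-HCl pH 7.5, 80 mM KCl, 4 mM MgCl2, BSA, DTT, yeast tRNA and Tween-20. The apparent Kd is the median of filtered per-cluster binding-curve fits.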

The mark [1] stands for this setting: designed as: OFF switch for flavin mononucleotide, no ligand.
The mark [2] stands for this setting: ligand present: flavin mononucleotide, designed as: OFF switch for flavin mononucleotide.
[3] abbreviates: designed as: ON switch for flavin mononucleotide, no ligand.
Setting [4] is: ligand present: flavin mononucleotide, designed as: ON switch for flavin mononucleotide.

48 sequences from the EternaBench riboswitch data can be followed below.

Usually apparent Kd stands for the concentration giving half-maximal binding under the conditions of the assay. Regarding “GUACUACAUGAGGAUCACCCAUGUCAGGAUAUGUGAAUUUCAUCAAAAGAUGAAAUUCGUAGAAGGGACAGUAC”, the “apparent Kd” value under setting [1] was determined as 22.2 nM and the “apparent Kd” value under setting [2] was determined as 29.4 nM.
“UUAUUUAUGCAAGGAUAUCAAUUAUAUAGACGUCCUACAUGAGGAUCACCCAUGUUUAGUUUUUUUGAGAAGGUGCAUUGUCGG”: the “apparent Kd” value runs as follows: under setting [3], 43.1 nM; under setting [4], 31.1 nM.
With “AUUUUGUCAGGAUAUGAUUAGUAGGACGAGAGUGCUACUACUUAGAAGGGACAUGAGGAUCACCCAUGUAUUCC”, the “apparent Kd” value is, setting by setting: under setting [1], 17.8 nM; under setting [2], 22.2 nM.
Consider “UCGUUGUCAGGAUAUCGUUAAUUUAGUUGUUUGUAUUAGUUCGAGAAGGGACAUGAGGAUCACCCAUGUUUGCU”, for which the “apparent Kd” value reads like this: under setting [1], 30.1 nM; under setting [2], 70.9 nM.
The corresponding values for “GUCGGAUGUAUAGGAUAUCGACUGGAUAACAGUCGAGAAGGAUACAUGAGGAUCACCCAUGUAAUAAUAAUAAUAAUAACCGAC” are 12.8 nM and 24.6 nM.
With “GGAUAGGACAGAGGAUAUACGGAUAGGAUCUACUAUCUUCUUCAAAUAACAUGAGGAUCACCCAUGUAGAAGGCUGUCCUAUCG”, the “apparent Kd” value under setting [1] came to 16 nM and the “apparent Kd” value under setting [2] amounted to 31.9 nM.
On to “AAGGAAACCACAGGAUAUGGCUAGCAUAGCUAGCCAGAAGGGUGGUCGAAACCAUGUAAAUACAUGAGGAUCACCCAUGUGUCC”, for which the “apparent Kd” value came to 189 nM under setting [3] and 271 nM under setting [4].
The corresponding values for “GGAGACCUCACAGGAUAUGCUGGACUUUGUCCAGCAGAAGGGUGAAAACAUGAGGAUCACCCAUGUAUGGUCUCCAAAUUUAAC” are 182 nM and 13.6 nM.
“AGGCCGCUACGCCGGCUUCACGCACAGGAUAUGCAGUUACAUGAGGAUCACCCAUGUGGCCAUGUGCAGAAGGGUGGUUCGUUA”: the “apparent Kd” value was 109 nM under setting [3] and 24.5 nM under setting [4].
On to “AGAUCUACAGGAUAUACAUGAAAGAUCAUCAUGACCCUUCAACAUGAGGAUCACCCAUGUAGAAGGGUAGAUCA”, for which the “apparent Kd” value is 27.7 nM under setting [1] and 13.5 nM under setting [2].
In the case of “GCCUUAUCCGUCAGGAUAUACAUUUUUUUGUUGUUGUAGAAGGGACAUGAGGAUCACCCAUGUACAUUACAUUG”, the “apparent Kd” value by setting is: under setting [1], 21.5 nM; under setting [2], 25.1 nM.
For “GCUGCAUAGGCAGGAUAUACAAUAAUUCGAAUAAAAUAUAACGAAUUAACAUGAGGAUCACCCAUGUAGAAGGGCCUGUGCAGU” the same measures were 6.32 nM and 10.4 nM.
For “ACGUCGAGCCAGAAGGCAACAUGAGGAUCACCCAUGUAGUCCGGCUCGUGUUGAGGAUAUGGCACCCGCGCUGAAGGCGCAGGU” the same measures were 5.43 nM and 7.55 nM.
Consider “CGGUCGAUAUCAGGAUAUCGUUUAAUUACAUGAGGAUCACCCAUGUUGACAAGGAAUAUAACUUGCGAGAAGGGAUUACGAUCG”, for which the “apparent Kd” value under setting [3] amounted to 9.33 nM and the “apparent Kd” value under setting [4] stood at 6.47 nM.
In the case of “GUCCUUUCUGAGGAUAUUAUCUGGUUCGAUUGAUAAGAAGGCAGUACAUGAGGAUCACCCAUGUGGGUCGUUUG”, the “apparent Kd” value was 37.3 nM under setting [1] and 244 nM under setting [2].
Regarding “AGGAGUAAAGGGAAUAACAUGAGGAUCACCCAUGUAUGGGAGAGAAGGCAGAUUGGAGGACGAUCUGAGGAUAUUUAAACUCUA”, the “apparent Kd” value by setting is: under setting [3], 53.5 nM; under setting [4], 20.1 nM.
Regarding “AGGAUCCUAUCAAGACAAAUGUACAUGAGGAUCACCCAUGUGCAGGAUAUAGCUAGUUACGGUGGCUAGAAGGGCACACCAAAA”, the “apparent Kd” value under setting [1] was 6.72 nM and the “apparent Kd” value under setting [2] was 14.3 nM.
On to “UUUGCAUACCGAGGAUAUUCAUAUAAUAAAUAAACAUGAGGAUCACCCAUGUGGCGAAAGCCUAGGGAGAAGGCGGAAUGCUUU”, for which the “apparent Kd” value worked out at 162 nM under setting [3] and 30.1 nM under setting [4].
“UAAGUUUUGGUAGGAUAUACUUUAAAUUUCUCUAUCCAUACAUGAGGAUCACCCAUGUUUACAUUGUAGAAGGACCUUUAUGUU”: the “apparent Kd” value reads like this: under setting [1], 36.8 nM; under setting [2], 34 nM.
The corresponding values for “AAUAACAGAGGAUAUACUAUUUUAUGUAUUUAUUAUUUUAAACAUGAGGAUCACCCAUGUAGAAGGCUGAUUAA” are 28.1 nM and 30.4 nM.
The corresponding values for “UAAAUUUUAUGAUAUUAUGACAUUAGAAGGCUGUACAUGUUGAUACAUGAGGAUCACCCAUGUAUAGAGGAUAUAGACAAUUAU” are 40.5 nM and 92.6 nM.
For “AUCCGGCGUGUAGGAUAUGGAAAAGAUUAGAAACCAGAAGGACAUGAGGAUCACCCAUGUACAUGUAAACAGUCAUCACCGGAA”, the “apparent Kd” value is, setting by setting: under setting [1], 12.2 nM; under setting [2], 35.1 nM.
For the sequence “GGUUUUGUGUAAGGAUAUGCAUCACUGAGAAAUUUAGUGAGGAAGAUCACAUGAGGAUCACCCAUGUAGAAGGUACACAUGUGG”, the “apparent Kd” value was determined as 57.9 nM under setting [1] and 89.2 nM under setting [2].
“UAUAUAUAGUAAGGAUAUAUAUUUUUUUUUUAAAUAGAAGGUACAGACAUGAGGAUCACCCAUGUUAUAAUAUGGACAUGUGGA”: the “apparent Kd” value is, setting by setting: under setting [1], 99 nM; under setting [2], 136 nM.
In the case of “GGUAGAAACAUUAACAUGAGGAUCACCCAUGUCAAAAGAAAUGAGGAUAUCGUAUACAAUGUAUAUGAGAAGGCAUGGUCUGCC”, the “apparent Kd” value under setting [3] was 9.17 nM and the “apparent Kd” value under setting [4] turned out to be 6.45 nM.
With “AUGAGGUUAGGAUAUACAUGAGGAUCACCCAUGUUGAAAGGUUAGGUAGGCGGAGCUGGUAGAAGGAACGGAGC”, the “apparent Kd” value by setting is: under setting [1], 39.7 nM; under setting [2], 31.8 nM.
For “CUUAUGUGAGGAUAUCAGUAGUAAAAAAAUAAAAUUACUACUGAGAAGGCACAUGAGGAUCACCCAUGUGCCUC”, the “apparent Kd” value runs as follows: under setting [1], 14.4 nM; under setting [2], 13.4 nM.
For “AUGCUUCACACAGGAUAUUACAACAUGAGGAUCACCCAUGUACAUGACAUGACGAUCACGCAUGUUAAGAAGGGUGUGAAGCAU” the same measures were 587 nM and 449 nM.
The corresponding values for “UGCAUGCUAGGAUAUACGAAACAUUAGGGUUCUUCGUAUGAACAUGAGGAUCACCCAUGUAGAAGGAGCGUGCU” are 35.5 nM and 191 nM.
For “UCGACCGGAGGAUAUCACGUAAAGUACAUGAGGAUCACCCAUGUGUGAUGACUCGAGUCGUGAGAAGGCCGAUAUG” the same measures were 76.4 nM and 172 nM.
Regarding “GCACGGAUGGUAGGAUAUCAUUGCGAUUAGCUAUGAGAAGGACCACAUGAGGAUCACCCAUGUCCUCUAAUUAGCCUUCCGUGC”, the “apparent Kd” value is, setting by setting: under setting [1], 179 nM; under setting [2], 297 nM.
For “GCGUUGUACGAGAAGGCCAAUACAUGAGGAUCACCCAUGUUAAGUUGUUUUGGAGGAUAUCGAUCACCUACAAUAAUGCAACGC” the same measures were 6.83 nM and 5.9 nM.
Turning to “UGUUACUAGUAAGGAUAUACUUGCGACUAGCUUGUAGAAGGUACAGUCUUUUGUAUAACAUGUUUACAUGAGGAUCACCCAUGU”, the “apparent Kd” value turned out to be 9.05 nM under setting [3] and 8.38 nM under setting [4].
In the case of “AUAUAUAUAUAGAAGGUGCCAGCGAGAGCUGCACAUGAGGAUCACCCAUGUUGUCGGUGACGACGCAAGGAUAUAUAUAUAUAU”, the “apparent Kd” value worked out at 34 nM under setting [3] and 15.4 nM under setting [4].
For the sequence “UUUCCACAUGAGGAUCACCCAUGUCAGGAUAUUAGAUCUAUUUAUACAUAUAAUUAUUUAAGAAGGGACACUAA”, the “apparent Kd” value is, setting by setting: under setting [1], 18.1 nM; under setting [2], 16.9 nM.
For “CUUUCGUUAGCAGGAUAUGGACAGGCCUGUCCGUCUUGAGUCAGUAACAUGAGGAUCACCCAUGUCCAGAAGGGCUCGAAGGGA” the same measures were 17.7 nM and 32.4 nM.
As to “AAAUCUUACGAAGGAUAUACAAACAUGAGGAUCACCCAUGUGUGUUUCGUGUAACUGAAAUUCGGGUAGAAGGUCGUAGACAUA”, the “apparent Kd” value under setting [1] was found to be 24.3 nM and the “apparent Kd” value under setting [2] was determined as 15 nM.
For “GCGUGACAUGAGGAUCACCCAUGUGAGGAUAUCUGGAUACUCUUUAUUUUAGAUAUCCAGAGAAGGCACAUGCU” the same measures were 217 nM and 151 nM.
For “AGAUACAGGCAGAAGGGUUGGUAAGUUGGGUCAACAGGAUAUGCCUCUGUGACAUGAGGAUCACCCAUGUUACCAAACAGUCUU”, the “apparent Kd” value runs as follows: under setting [3], 583 nM; under setting [4], 49.5 nM.
For the sequence “GUAGCAUACCGAGGAUAUUCAGGGCGUGGAUAUACAUGAGGAUCACCCAUGUGGCGGAAGCCUAGGGAGAAGGCGGGCUGCUAC”, the “apparent Kd” value came to 21.6 nM under setting [3] and 16.3 nM under setting [4].
On to “GACUGCUGAGGAUAUACAUGAGGAUCACCCAUGUGCUUCAGCUACGAGAGUAGCAUUGGUAGAAGGUAGUAGUC”, for which the “apparent Kd” value runs as follows: under setting [1], 12.1 nM; under setting [2], 22.1 nM.
The corresponding values for “CGACAGUCAGGAUAUGCAAAAAAAAAAAAAAAAAAAAAAAAGCAGAAGGGACAUGAGGAUCACCCAUGUCGUCG” are 59.5 nM and 45.2 nM.
The corresponding values for “GUAGCUACAUGAGGAUCACCCAUGUAGGAUAUCGCUAUUGUAAUCAUGAAACAUGAUUACAAUAGCGAGAAGGACAUGUGCUAC” are 20.9 nM and 25.2 nM.
In the case of “GGUGCUAUGUAGAAGGCAGAUCUGAUUCAGAUCUGAGGAUAUACAUGAGGAUCACCCAUGUUAUGCACCAGCACGAGAGUGCAG”, the “apparent Kd” value under setting [1] was 8.07 nM and the “apparent Kd” value under setting [2] turned out to be 14 nM.
For “GCGCAUUUAAGAUUUAUAUAAUUGUCAGAAGGUGAAAAGACGACAUGAGGAUCACCCAUGUAAUUCAAGGAUAUGAUUUAGCGC”, the “apparent Kd” value reads like this: under setting [3], 34.3 nM; under setting [4], 13.3 nM.
In the case of “ACUAUACGAGGAUAUACUGACAGGCCUCAGGCAUACAUCAAACAUGAGGAUCACCCAUGUAGAAGGCGUAUACU”, the “apparent Kd” value runs as follows: under setting [1], 30.4 nM; under setting [2], 68.1 nM.
Take “UAUUUUAACUAAGGAUAUCUGUAUUUUGUUGAAACAUGAGGAUCACCCAUGUUCAUGAAAUUAUAGGAGAAGGUAGAUGAAUAA”: the “apparent Kd” value worked out at 6.65 nM under setting [3] and 4.95 nM under setting [4].
For the sequence “UGUCGGAGCAGAGGAUAUACAUGAGGAUCACCCAUGUAAGAAAGUGAAGCCUGGAAACAGGCAAUGUAGAAGGCUGCUCCGACA”, the “apparent Kd” value under setting [1] worked out at 12.4 nM and the “apparent Kd” value under setting [2] turned out to be 86.3 nM.
